These results are taken from paper PMC8962836 (Journal of Alzheimer's disease : JAD, 2016).

Several values for one entry are separate records, joined by “and”; a condition that tells them apart may be missing. Equal values may be shown once. Entries after “also recorded” stand apart in the source; their conditions may differ. Bounds are passed on as bounds.

One data set has as its system Aβ levels. The note with it: cited from earlier work.
The subject of a further data set is 3xTgAD mouse model. The note with it: cited from earlier work.
For another data set, the system named is calpain 1. The note with it: read-out: IC50 calpain 1; cited from earlier work.
In data set [1] the test system is Aβ42-induced LTP impairment in hippocampal slices. The format is cell-based, mouse. The note with it: compound 650 nM co-administered with Aβ42 (200 nM, 20 min). An outline of the steps:
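Mouse transverse hippocampal slices (400 μm) were kept in an interface chamber at 29°C. Aβ42 oligomers were formed overnight at 4°C in ACSF, then diluted in vehicle. Test compound (Tween-80/DMSO stock diluted in vehicle) was perfused with Aβ42 for 20 min before tetanization, and responses were recorded for 120 min. Data are % of control or (co-treatment/Aβ42 alone)×100; mean ± SEM, repeated-measures two-way ANOVA.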

The next data set concerns mice. Particulars: mouse, in vivo.
The next data set relates to WT mice. The note with it: mouse, in vivo, ip.
In data set [2] the test system is calpain (calpain-generated spectrin fragment around 145 kDa). The data set is described as follows: Spectrin western blotting of hippocampal homogenates after in vivo treatment. Also on record: species or system mouse. An outline of the steps:
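Hippocampi were taken from mice given test compound or vehicle. Tissue was homogenized in 62.5 mM Tris-HCl pH 6.8, 3% LDS, 1 mM DTT, held 10 min at 4°C, sonicated and centrifuged (20,000 rpm, 5 min). Extracts (15 μg/lane; vehicle also 20 μg) ran on 3–8% Tris-Acetate gels. Blots were probed with spectrin and β-III-tubulin antibodies (1:1,000) for the ~145 kDa calpain fragment.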

Data set [3] in a line: Pharmacokinetic assessment in plasma. Format: in vivo, ICR mice. An outline of the steps: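 Male ICR mice (54 total; 3 groups of 18) were dosed i.p. with test compound in Tween-80 + DMSO diluted with vehicle. Plasma was separated by centrifugation (11,000 rpm, 5 min), stored at –80°C, and 25 μl was processed for LC/MS/MS. Calibration standards were spiked into heparinized blank mouse plasma at 3.00–10,000 ng/ml.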

Data set [4] relates to AβPP/PS1 mice. The data set is described as follows: 2-day radial-arm water maze. The format is in vivo, mouse. Put shortly: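 2-day RAWM in AβPP/PS1 and WT littermates given vehicle or test compound daily. Compounds were dissolved in Tween-80 + DMSO, then diluted with vehicle. Mice were trained […] to find a goal-arm platform, alternating visible and hidden platform. Investigators were blind to treatment and genotype. Data are mean ± SEM, analysed by two-way repeated-measures ANOVA.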

Data set [5] deals with AβPP/PS1 mice. The data set is described as follows: Contextual fear conditioning. The format is in vivo, mouse. Put shortly: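 AβPP/PS1 and WT littermates got daily vehicle or test compound (Tween-80/DMSO, then vehicle-diluted). Training: one mouse per room, 2 min in the conditioning chamber, 0.50 mA foot shock for 2 s in the last 2 s, then 30 s more before returning to the home cage. Contextual freezing was scored. Investigators were blind to treatment and genotype; n = 8–18 per group; mean ± SEM, one-way ANOVA.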

Setting [6] is: daily treatment from age 2 months until 7 months.

As to `CC(C)C[C@H](NS(=O)(=O)c1ccccc1)C(=O)N[C@@H](C(C)C)[C@@H](O)c1c(-c2ccccc2)c1=O` [BDA-410], the “Effect on Aβ levels” value with Aβ levels was “do not have any effect on Aβ levels”.
In the case of `CCN(CC)Cc1ccc(/C=C/c2ccccc2C(=O)NC(Cc2ccccc2)C(=O)C(N)=O)cc1` (centres unmarked) [A-705253], the “Activity in 3xTgAD mouse model” value with 3xTgAD mouse model was “rescuing memory defects, and reducing levels of BACE enzyme, Aβ deposits, and overall neuroinflammation”.
Broadly, the IC50 is the concentration at which inhibition is half-maximal. Turning to `O=C(NCc1cn(-c2ccc(F)cc2)nn1)[C@H](Cc1cscn1)NC(=O)[C@H]1O[C@@H]1C(=O)O` [NYC488], in the data set on calpain 1, the IC50 was below 100 nM. Besides, the “Rescue of Aβ42-induced LTP impairment (phenotypic screening)” value in data set [1] is “robust results; also recorded: surpassed E64 benchmark in the LTP rescue assay”. Also, the “Clinical signs of toxicity after acute single dose at MTD” value in the data set with mice is listed as “No clinical signs of toxicity”. In addition, the “Maximum tolerated dose (MTD)” value in the data set with WT mice is given as 200 mg/kg. The “Prevention of calpain-generated spectrin fragments in hippocampus” value in [2] (i.p. treatment for 12 days, same doses as PK) is “dramatically reduced the amount of fragments”. In addition, the “Ability to cross the blood-brain barrier and inhibit calpain in the brain” value in data set [2] (inferred from spectrin fragment decrease after systemic administration) is “cross the blood-brain barrier (BBB) and inhibit calpain in the brain”. In addition, in [3] (i.p., equimolar dose (7.57/7.86/7.83 mg/kg)), the Absolute bioavailability was 41.3%. Besides, the Half-life in data set [3] (plasma, i.p., equimolar dose (7.57/7.86/7.83 mg/kg)) was 0.6 h and ~ 0.6 h. The Absorption result in data set [3] (upon i.p. injection) is given as “rapidly absorbed”. Besides, the “RAWM performance of WT littermates” value in the data set on AβPP/PS1 mice [4] (WT littermates, treatment 2 to 3 months of age) is listed as “did not affect the WT littermate performance”. For the same compound, the “Spatial memory defect (2-day RAWM) in AβPP/PS1 mice” value is “ameliorated the defect in spatial memory; also recorded: ameliorated the deficit in RAWM performance” in the data set with AβPP/PS1 mice [4] (daily treatment from age 2 months until 3 months) and “ameliorated the defect in spatial memory” in the data set on AβPP/PS1 mice [4] (setting [6]). Moreover, the “Contextual fear memory defect in AβPP/PS1 mice” value in the data set with AβPP/PS1 mice [5] (daily treatment from age 2 months until 3 months, 7.57/7.86/7.83 mg/kg) is “ameliorated the defect in contextual fear memory”; in the data set on AβPP/PS1 mice [5] (setting [6]), “ameliorated the defect in contextual fear memory”.
With `CC(C)C[C@H](NC(=O)[C@H]1O[C@@H]1C(=O)O)C(=O)NCCCCN=C(N)N` [E64], the “Effect on Aβ levels” value in the data set on Aβ levels was “do not have any effect on Aβ levels”.
